From PubChem BioAssay
Results filed as inconclusive are left out.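 How the source made its calls, unless noted: active means cell viability at or below a set limit in both duplicate runs, the limit being the all-compound median minus 4 SD (cut at about 23% in these data, passing the limit was not always enough); inconclusive means no clear call, values can overlap the other calls; inactive means the rest.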

Experiments:
[1] = OD615 S. cerevisiae growth inhibition, permissive medium, pilot counter-assay, permissive growth control for S. cerevisiae lifespan shortening project (AID 705;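 active means growth inhibition above 25% in both replicates, a cutoff set 3 SD above the mean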); settings: OD615, 24 h, at 10 µM, stronger effect = higher value
Summary of the method: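 Timing: 24 h exposure, 30 °C / Material: Saccharomyces cerevisiae strain carrying genetically modified DeaD replicative-lifespan system / Signal: OD at 615 nm / Compound: 10 µM single dose, 0.25% DMSO / Medium: SC raffinose/galactose permissive medium / Evaluation: reduction in yeast growth (OD615)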

[2] = Restrictive medium S. cerevisiae growth inhibition, OD615, pilot screen of yeast lifespan reduction project, restrictive growth control (AID 706;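 active means growth inhibition above a set limit, 3 SD over mean compound inhibition, in both replicates, cut at about 43% in these data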;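 further: modified DeaD lifespan yeast strain shifted to restrictive glucose medium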); settings: OD615, 48 h, at 10 µM, stronger effect = higher value
Summary of the method: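 System: Engineered S. cerevisiae DeaD strain | Detection: OD615 | Buffer or medium: CSMM-D glucose medium | Doses: 10 µM compound, 0.25% DMSO | Timing: 4 h pre-growth plus 48 h compound exposure, 30 °C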

[3] = viability gain of MRP-1-high H69AR cells under doxorubicin, pilot screen, MRP-1 activator project, CellTiter-Glo, duplicate (AID 807;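 active means viability increase at or above a cutoff of the median across tested compounds plus 3 SD, cut at about 8.5% in these data, passing the limit was not always enough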;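 further: compound pretreatment 18-22 h then 72 h combined with doxorubicin; 0% = doxorubicin alone and 100% = vehicle without doxorubicin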); settings: H69AR viability with doxorubicin, CellTiter-Glo luminescence; at 10 µM; stronger effect = higher value
[4] = growth suppression of beta-catenin knockout HCT116, pilot screen, human colon tumor cells (AID 823); settings: CellTiter-Glo, 60 h, at 10 µM, stronger effect = lower value;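 further: 0% = wells killed by 20 µM Hyamine and 100% = untreated DMSO cell wells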
[5] = growth suppression of PTEN-deleted HCT116, pilot screen, cell-based, HCT116 clonal line, CellTiter-Glo (AID 824;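 active means viability at or below 27.92% in each of two runs, the all-compound median minus 4 SD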;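 further: 0% = 20 µM Hyamine control and 100% = vehicle cell control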); settings: 60 h, at 10 µM, stronger effect = lower value
[6] = inhibitors of the yeast RAM network, pilot screen, dse1pr::URA3 reporter, 5-FOA selection (AID 869;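 active means inhibition over a set limit, the all-compound mean plus 3 SD, in both replicate runs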;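 further: 0% = DMSO wells with no growth and 100% = 10 µM 1-NA-PP1 with full growth; RAM network block rescues cells from 5-FOA so hits raise OD615 growth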); settings: S. cerevisiae dse1pr::URA3 5-FOA growth, OD615, 2 d; at 10 µM; stronger effect = higher value; strain carries analog-sensitive mutant Cbk1 kinase
[7] = RAM signaling pathway blockade in yeast – S. cerevisiae, Pdr1DBD-CYC8 efflux-inhibited sensitized strain, primary screen (AID 1298;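 active means RAM network inhibition above 8.4% in each of two replicates, 3 SD over the compound average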;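 further: 0% = DMSO untreated cells without growth and 100% = 10 µM 1-NA-PP1 full growth; higher means more yeast growth rescued from 5-FOA killing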); settings: S. cerevisiae cbk1-as DSE1-URA3 strain, 5-FOA growth OD615, 2 d; at 50 µM; stronger effect = higher value

Cc1cc(Nc2cc(F)ccc2C)n2nc(C)nc2n1
inactive: growth inhibition [1] -12.4% | growth inhibition [2] -7.35% | viability increase [3] -2.3% | viability [4] 105% | viability [5] 95% | inhibition [6] 1.03% | RAM network inhibition [7] 6.29%

O=C(c1ccc(NC2=NC3CS(=O)(=O)CC3S2)cc1)N1CCN(C(=O)c2ccco2)CC1 (stereo not given)
inactive: growth inhibition [1] -12.1% | growth inhibition [2] -8.33% | viability increase [3] 0.69% | viability [4] 104% | viability [5] 98.3% | inhibition [6] 2.96% | RAM network inhibition [7] 4.06%

O=C(CSc1nc2c(cnn2-c2ccc(F)cc2)c(=O)[nH]1)N1CCCc2ccccc21
inactive: growth inhibition [1] -2.67% | growth inhibition [2] -5.17% | viability increase [3] -3.32% | viability [4] 87.2% | viability [5] 83% | inhibition [6] 1.2% | RAM network inhibition [7] 4.44%

O=C(Nc1cccc(F)c1)c1ccc(S(=O)(=O)N2CCCC2)cc1
inactive: growth inhibition [1] -3.88% | growth inhibition [2] 0% | viability increase [3] 1.26% | viability [4] 101% | viability [5] 97% | inhibition [6] 1.78% | RAM network inhibition [7] -0.43%

Cn1c(=O)oc2cc(S(=O)(=O)NCc3ccccn3)ccc21
inactive: growth inhibition [1] -20.9% | growth inhibition [2] -20.2% | viability increase [3] 0.44% | viability [4] 96.5% | viability [5] 101% | inhibition [6] 3.3% | RAM network inhibition [7] 4.32%

CCOC(=O)N1CCN(C(=O)CSc2nc3c([nH]c4ccccc43)c(=O)n2C)CC1
inactive: growth inhibition [1] 1.46% | growth inhibition [2] -8.89% | viability increase [3] -4.86% | viability [4] 91.1% | viability [5] 82.2% | inhibition [6] 2.34% | RAM network inhibition [7] 3.41%

CC(=O)Nc1nonc1-c1nc2ccccc2n1Cc1nnc(C)o1
inactive: growth inhibition [1] 3.66% | growth inhibition [2] 2.84% | viability increase [3] -3.32% | viability [4] 99.7% | viability [5] 97.1% | inhibition [6] 2.09% | RAM network inhibition [7] 1.99%

Cn1c(=O)[nH]c(=O)c2c1nc(N1CCCCCC1)n2CCSc1nc2ccccc2o1
inactive: growth inhibition [1] -8.05% | growth inhibition [2] -7.14% | viability increase [3] -3.78% | viability [4] 95.4% | viability [5] 91.3% | inhibition [6] 1.73% | RAM network inhibition [7] 3.18%

CCOC(=O)c1[nH]c(C)c(C(=O)NC(C)CC)c1C (stereo not given)
inactive: growth inhibition [1] 2.05% | growth inhibition [2] -0.41% | viability increase [3] 1.35% | viability [4] 103% | viability [5] 99.7% | inhibition [6] 1.21% | RAM network inhibition [7] 0.93%

COc1ccc(N2Cc3cccc(C(=O)N4CCN(C(=O)c5ccco5)CC4)c3C2=O)cc1
inactive: growth inhibition [1] 3.88% | growth inhibition [2] 11.3% | viability increase [3] -1.86% | viability [4] 99.3% | viability [5] 91% | inhibition [6] 2.62% | RAM network inhibition [7] 3.36%

Cc1cc(=O)c2c(C)nn(-c3ccccc3)c2[nH]1
inactive: growth inhibition [1] -2.51% | growth inhibition [2] 2.11% | viability increase [3] -2.26% | viability [4] 96.7% | viability [5] 92.3% | inhibition [6] 2.23% | RAM network inhibition [7] 1.4%

O=C(c1cccc2c1-c1ccccc1/C2=N/O)N1CCCCC1
inactive: growth inhibition [1] 6.27% | growth inhibition [2] -0.58% | viability increase [3] -3.72% | viability [4] 88.5% | viability [5] 92.3% | inhibition [6] 0.91% | RAM network inhibition [7] 4.23%

Cc1cc(NC(=O)COn2nnc3ccc(Cl)cc32)no1
inactive: growth inhibition [1] -6.7% | growth inhibition [2] 1.51% | viability increase [3] 1.22% | viability [4] 94.3% | viability [5] 91.2% | inhibition [6] 0.535% | RAM network inhibition [7] 2.19%

CCOCCn1c(SCc2cccc(C)c2)nc2c1c(=O)[nH]c(=O)n2C
inactive: growth inhibition [1] -7.34% | growth inhibition [2] 10% | viability increase [3] -5.79% | viability [4] 98% | viability [5] 87.4% | inhibition [6] 0.905% | RAM network inhibition [7] 2.37%

Cc1c(NC(=O)C2CC=CCC2C(=O)O)c(=O)n(-c2ccccc2)n1C (stereo not given)
inactive: growth inhibition [1] -5.59% | growth inhibition [2] -6.86% | viability increase [3] -0.87% | viability [4] 101% | viability [5] 94.3% | inhibition [6] 1.54% | RAM network inhibition [7] 1.99%
